Values after ≈ are worked out from the molar mass of the structure shown. Active and inactive are the calls of the source. The rule behind the calls is not given here.
Key:
L6 = experiment: Cytotoxicity against rat L6 cells; assay type: cell-based
Plasmodium falciparum [1] = experiment: Antiplasmodial activity against chloroquine-sensitive Plasmodium falciparum 3D7 assessed as inhibition of trophozoite stage parasite growth at IC50 after 6 hr by [3H]hypoxanthine incorporation assay; assay type: functional, organism-based
Method in brief: (§1)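 P. falciparum 3D7 is synchronized with sorbitol. […] Cells are washed four times, then labelled with [3H]hypoxanthine for 24 h. Growth is given as % of untreated control for each stage, in triplicate.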

Plasmodium falciparum [2] = experiment: Antiplasmodial activity against chloroquine-sensitive Plasmodium falciparum 3D7 assessed as inhibition of ring stage parasite growth at IC50 after 6 hr by [3H]hypoxanthine incorporation assay; assay type: functional, organism-based; method in brief: as §1
Plasmodium falciparum [3] = experiment: Antiplasmodial activity against chloroquine-sensitive Plasmodium falciparum 3D7 assessed as inhibition of schizont stage parasite growth at IC50 after 6 hr by [3H]hypoxanthine incorporation assay; assay type: functional, organism-based; method in brief: as §1
Heme = experiment: Inhibition of heme aggregation at 500 uM
Method in brief: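 Hemin chloride stock (10 mM in 0.1 M NaOH), prepared fresh and held at 37°C for at least 1 h. Aggregation run in 20 mM sodium phosphate pH 5.2 with 25 μM initial heme at 37°C. Inhibitor dissolved in dimethylformamide or buffer. After incubation, samples centrifuged and absorbance read at 360 nm, with matching control values subtracted.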

Row | Compound | IC50 (L6) [ng/mL] | growth inhibition (GI) (Plasmodium falciparum [1]) | growth inhibition (GI) (Plasmodium falciparum [2]) | growth inhibition (GI) (Plasmodium falciparum [3]) | inhibition (Heme)
1 | COc1cc([C@@H]2c3cc4c(cc3[C@H](O)[C@H]3COC(=O)[C@H]23)OCO4)cc(OC)c1OC [PODOFILOX] | 8 (≈ 0.0193 µM) | – | – | – | –
2 | CCN(CC)CCCC(C)Nc1ccnc2cc(Cl)ccc12 (stereo not given) | – | Active | Active | Active | inactive

From ChEMBL document CHEMBL1687720 (Antimicrob Agents Chemother, 2009)
